Values after ≈ are worked out from the molar mass of the structure shown.
Tests used:
[1] = biological target: T1, Penicillin-binding protein 1B (Escherichia coli K-12) (UniProt P02919); assay: Affinity for penicillin binding protein 1b of Escherichia coli UB1005 (DC0) was evaluated.; set-up: unit not given here
T1 sequence (whole entry): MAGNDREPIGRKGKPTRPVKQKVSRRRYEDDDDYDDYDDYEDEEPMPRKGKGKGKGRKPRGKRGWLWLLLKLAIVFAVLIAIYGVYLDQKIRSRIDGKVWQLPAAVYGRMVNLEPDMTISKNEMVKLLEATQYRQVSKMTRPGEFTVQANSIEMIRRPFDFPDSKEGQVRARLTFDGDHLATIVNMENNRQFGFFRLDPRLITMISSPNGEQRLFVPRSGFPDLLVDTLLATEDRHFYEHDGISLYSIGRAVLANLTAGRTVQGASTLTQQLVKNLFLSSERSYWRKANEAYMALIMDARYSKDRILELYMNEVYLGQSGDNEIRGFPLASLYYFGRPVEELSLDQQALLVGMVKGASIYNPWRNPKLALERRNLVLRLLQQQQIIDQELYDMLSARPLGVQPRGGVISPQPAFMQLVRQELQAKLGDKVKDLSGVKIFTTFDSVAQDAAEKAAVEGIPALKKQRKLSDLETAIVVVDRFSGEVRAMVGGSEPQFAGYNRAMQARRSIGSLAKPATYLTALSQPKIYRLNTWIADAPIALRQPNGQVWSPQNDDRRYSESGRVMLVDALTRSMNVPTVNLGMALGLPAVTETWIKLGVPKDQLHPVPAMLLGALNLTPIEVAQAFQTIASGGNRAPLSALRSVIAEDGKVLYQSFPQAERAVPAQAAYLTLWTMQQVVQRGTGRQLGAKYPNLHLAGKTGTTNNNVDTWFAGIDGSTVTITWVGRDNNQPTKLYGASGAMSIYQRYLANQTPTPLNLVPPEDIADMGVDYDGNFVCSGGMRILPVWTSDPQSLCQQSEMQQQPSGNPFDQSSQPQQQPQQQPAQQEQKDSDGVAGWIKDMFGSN
Outline: (§1)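 Solubilised membranes from sonicated E. coli UB1005 served as the binding-protein source. Binding was read as inhibition of [14C]penicillin G binding.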

[2] = biological target: T2, Peptidoglycan D,D-transpeptidase MrdA (Escherichia coli K-12) (UniProt P0AD65); assay: Affinity for penicillin binding protein 2 of Escherichia coli UB1005 (DC0) was evaluated.; set-up: unit not given here; outline: as §1
T2 sequence (whole entry): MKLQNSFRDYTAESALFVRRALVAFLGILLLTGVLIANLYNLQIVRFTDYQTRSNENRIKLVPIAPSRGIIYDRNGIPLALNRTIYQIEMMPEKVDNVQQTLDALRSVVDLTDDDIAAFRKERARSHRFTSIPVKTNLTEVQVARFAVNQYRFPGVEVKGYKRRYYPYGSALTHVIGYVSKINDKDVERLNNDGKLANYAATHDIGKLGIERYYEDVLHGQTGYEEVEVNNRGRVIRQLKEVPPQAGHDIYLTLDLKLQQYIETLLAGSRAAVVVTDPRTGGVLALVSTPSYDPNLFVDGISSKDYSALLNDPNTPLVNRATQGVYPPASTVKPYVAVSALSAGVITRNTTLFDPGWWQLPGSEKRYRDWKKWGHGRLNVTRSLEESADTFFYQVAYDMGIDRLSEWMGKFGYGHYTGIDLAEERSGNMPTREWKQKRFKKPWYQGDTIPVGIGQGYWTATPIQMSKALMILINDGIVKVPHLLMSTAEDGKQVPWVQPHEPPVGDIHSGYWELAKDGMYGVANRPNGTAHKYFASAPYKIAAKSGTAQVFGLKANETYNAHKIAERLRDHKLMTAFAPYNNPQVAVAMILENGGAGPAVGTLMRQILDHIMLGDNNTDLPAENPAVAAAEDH

Micrococcus luteus = assay: In vitro minimum inhibitory concentration was measured against Micrococcus luteus ATCC 9341 strain.; format: functional
Outline: (§2)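 Streptococci were tested on brain heart infusion agar plus 20 units/mL catalase, Proteus on Mueller-Hinton with 3% agar, and others on Mueller-Hinton agar. Inocula were 100-fold-diluted overnight cultures, about 3 × 10^4 CFU/spot, read after overnight incubation at 36 °C.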

Proteus mirabilis = assay: In vitro minimum inhibitory concentration was measured against Proteus mirabilis 90 strain.; format: functional; outline: as §2
Citrobacter freundii = assay: In vitro minimum inhibitory concentration was measured against Citrobacter freundii BS-16 (beta lactamase producer) strain.; format: functional
Outline: (§3)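 MICs were determined by agar dilution with 2-fold dilutions giving final 128–0.0156 µg/mL, extended to 0.000977 µg/mL where needed. Streptococci were tested on brain heart infusion agar plus 20 units/mL catalase, Proteus on Mueller-Hinton with 3% agar, and others on Mueller-Hinton agar. Inocula were 100-fold-diluted overnight cultures, about 3 × 10^4 CFU/spot, read after overnight incubation at 36 °C.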

Pseudomonas aeruginosa [3] = assay: In vitro minimum inhibitory concentration was measured against Pseudomonas aeruginosa 18S/H strain.; format: functional; outline: as §2
Staphylococcus aureus [4] = assay: In vitro minimum inhibitory concentration was measured against Staphylococcus aureus smith strain.; format: functional
Escherichia coli [5] = assay: Minimum inhibitory concentration for DC2, a permeability mutant; outline: as §3
[6] = biological target: T3, Penicillin-binding protein 1A (Escherichia coli K-12) (UniProt P02918); assay: Affinity for penicillin binding protein 1a of Escherichia coli UB1005 (DC0) was evaluated.; set-up: unit not given here; outline: as §1
T3 sequence (whole entry): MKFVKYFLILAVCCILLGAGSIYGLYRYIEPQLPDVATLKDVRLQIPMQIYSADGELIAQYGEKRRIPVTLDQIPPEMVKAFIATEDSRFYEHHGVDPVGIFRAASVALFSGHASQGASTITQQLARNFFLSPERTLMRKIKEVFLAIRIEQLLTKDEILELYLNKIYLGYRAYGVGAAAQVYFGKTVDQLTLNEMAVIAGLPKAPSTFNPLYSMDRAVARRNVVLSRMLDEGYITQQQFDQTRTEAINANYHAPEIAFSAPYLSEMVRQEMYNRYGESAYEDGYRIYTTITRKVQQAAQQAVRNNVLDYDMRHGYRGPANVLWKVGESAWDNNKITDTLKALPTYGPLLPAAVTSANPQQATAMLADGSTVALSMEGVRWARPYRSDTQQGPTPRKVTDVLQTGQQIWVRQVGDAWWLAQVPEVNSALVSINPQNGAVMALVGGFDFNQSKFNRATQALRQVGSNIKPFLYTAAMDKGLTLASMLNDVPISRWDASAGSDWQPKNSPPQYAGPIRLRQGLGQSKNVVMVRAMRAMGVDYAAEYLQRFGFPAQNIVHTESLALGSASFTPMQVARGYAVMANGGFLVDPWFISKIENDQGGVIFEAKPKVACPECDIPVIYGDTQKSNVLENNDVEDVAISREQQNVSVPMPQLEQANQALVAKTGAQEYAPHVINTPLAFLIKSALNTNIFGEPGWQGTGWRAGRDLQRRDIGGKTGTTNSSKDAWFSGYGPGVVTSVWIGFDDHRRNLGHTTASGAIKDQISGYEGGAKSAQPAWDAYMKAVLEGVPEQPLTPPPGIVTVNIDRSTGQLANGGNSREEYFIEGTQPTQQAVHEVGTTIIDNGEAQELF

Serratia marcescens = assay: In vitro minimum inhibitory concentration was measured against Serratia marcescens 1071(beta lactamase producer) strain.; format: functional; outline: as §2
Enterobacter cloacae [7] = assay: In vitro minimum inhibitory concentration was measured against Enterobacter cloacae 5699 strain.; format: functional
Proteus vulgaris = assay: In vitro minimum inhibitory concentration was measured against Proteus vulgaris 1028BC (beta lactamase producer) strain.; format: functional; outline: as §2
Enterococcus faecalis = assay: In vitro minimum inhibitory concentration was measured against Enterococcus faecalis ATCC 29212 strain.; format: functional; outline: as §2
Pseudomonas aeruginosa [8] = assay: In vitro minimum inhibitory concentration was measured against Pseudomonas aeruginosa 8780 strain.; format: functional; outline: as §2
Escherichia coli [9] = assay: In vitro minimum inhibitory concentration was measured against Escherichia coli 257 strain.; format: functional; outline: as §2
[10] = tested on: Penicillin-binding protein 3 (Escherichia coli); assay: Affinity for penicillin binding protein 3 of Escherichia coli UB1005 (DC0) was evaluated.; set-up: unit not given here
Escherichia coli [11] = assay: In vitro minimum inhibitory concentration was measured against Escherichia coli TEM-1 (Beta lactamase producer) strain.; format: functional; outline: as §2
Streptococcus pyogenes = assay: In vitro minimum inhibitory concentration was measured against Streptococcus pyogenes 4 strain.; format: functional; outline: as §2
Klebsiella pneumoniae = assay: In vitro minimum inhibitory concentration was measured against Klebsiella pneumoniae A strain.; format: functional; outline: as §2
Enterobacter cloacae [12] = assay: In vitro minimum inhibitory concentration was measured against Enterobacter cloacae p99 (beta lactamase producer) strain.; format: functional
Staphylococcus aureus [13] = assay: In vitro minimum inhibitory concentration was measured against Staphylococcus aureus 753 (Methicillin resistant) strain.; format: functional
Streptococcus pneumoniae = assay: In vitro minimum inhibitory concentration was measured against Streptococcus pneumoniae 6301 strain; format: functional; outline: as §2
Escherichia coli [14] = assay: In vitro minimum inhibitory concentration was measured against Escherichia coli ATCC 25922 strain.; format: functional; outline: as §2
Staphylococcus aureus [15] = assay: In vitro minimum inhibitory concentration was measured against Staphylococcus aureus 67-0 (Methicillin resistant) strain.; format: functional
Escherichia coli [16] = assay: Minimum inhibitory concentration against E. coli UB1005 (DC0)
[17] = Half life was measured as degradation by HPLC analysis.; format: ADME

Row | Structure (SMILES) | Binding affinity [1] | Binding affinity [2] | MIC (Micrococcus luteus) | MIC (Proteus mirabilis) | MIC (Citrobacter freundii) | MIC (Pseudomonas aeruginosa [3]) | MIC (Staphylococcus aureus [4]) | MIC (Escherichia coli [5]) | Binding affinity [6] | MIC (Serratia marcescens) | MIC (Enterobacter cloacae [7]) | MIC (Proteus vulgaris) | MIC (Enterococcus faecalis) | MIC (Pseudomonas aeruginosa [8]) | MIC (Escherichia coli [9]) | Binding affinity [10] | MIC (Escherichia coli [11]) | MIC (Streptococcus pyogenes) | MIC (Klebsiella pneumoniae) | MIC (Enterobacter cloacae [12]) | further results
1 | CO/N=C(\C(=O)N[C@@H]1C(=O)N2C(C(=O)O)=C(CN3CCNCC3)CS[C@H]12)c1csc(N)n1 | 100 | > 100 | 0.25 µg/mL (≈ 0.519 µM) | 0.5 µg/mL (≈ 1.04 µM) | 128 µg/mL (≈ 266 µM) | > 128 µg/mL | 4 µg/mL (≈ 8.31 µM) | 0.25 µg/mL (≈ 0.519 µM) | > 100 | 8 µg/mL (≈ 16.6 µM) | 0.5 µg/mL (≈ 1.04 µM) | > 128 µg/mL | 4 µg/mL (≈ 8.31 µM) | 64 µg/mL (≈ 133 µM) | 0.25 µg/mL (≈ 0.519 µM) | 100 | 0.5 µg/mL (≈ 1.04 µM) | 0.031 µg/mL (≈ 0.0644 µM) | 0.125 µg/mL (≈ 0.26 µM) | 128 µg/mL (≈ 266 µM) | MIC (Staphylococcus aureus [13]): > 128 µg/mL; MIC (Streptococcus pneumoniae): 0.063 µg/mL (≈ 0.131 µM); MIC (Escherichia coli [14]): 0.25 µg/mL (≈ 0.519 µM); MIC (Staphylococcus aureus [15]): > 128 µg/mL
2 | Nc1nc(/C(=N/OCC(=O)O)C(=O)N[C@@H]2C(=O)N3C(C(=O)O)=C(CN4CCN(c5cc6c(cc5F)c(=O)c(C(=O)O)cn6C5CC5)CC4)CS[C@H]23)cs1 | > 100 | > 100 | 1 µg/mL (≈ 1.3 µM) | 2 µg/mL (≈ 2.59 µM) | 1 µg/mL (≈ 1.3 µM) | 4 µg/mL (≈ 5.19 µM) | 8 µg/mL (≈ 10.4 µM) | 4 µg/mL (≈ 5.19 µM) | > 100 | 2 µg/mL (≈ 2.59 µM) | 1 µg/mL (≈ 1.3 µM) | 1 µg/mL (≈ 1.3 µM) | 16 µg/mL (≈ 20.8 µM) | 8 µg/mL (≈ 10.4 µM) | 0.25 µg/mL (≈ 0.324 µM) | 2 | 0.5 µg/mL (≈ 0.649 µM) | 0.125 µg/mL (≈ 0.162 µM) | 1 µg/mL (≈ 1.3 µM) | 0.25 µg/mL (≈ 0.324 µM) | MIC (Escherichia coli [16]): 2 µg/mL (≈ 2.59 µM); MIC (Staphylococcus aureus [13]): 8 µg/mL (≈ 10.4 µM); MIC (Streptococcus pneumoniae): 0.25 µg/mL (≈ 0.324 µM); MIC (Escherichia coli [14]): 0.5 µg/mL (≈ 0.649 µM); MIC (Staphylococcus aureus [15]): 32 µg/mL (≈ 41.5 µM)
3 | O=C(O)C1=C(CN2CCN(c3cc4c(cc3F)c(=O)c(C(=O)O)cn4C3CC3)CC2)CS[C@@H]2[C@H](NC(=O)C(C(=O)O)c3ccccc3)C(=O)N12 (some centres undefined) | > 100 | > 100 | – | – | 0.063 µg/mL (≈ 0.0893 µM) | – | – | 2 µg/mL (≈ 2.83 µM) | > 100 | – | – | – | 32 µg/mL (≈ 45.3 µM) | – | – | 100 | – | – | – | 0.063 µg/mL (≈ 0.0893 µM) | half-life [17]: 228 h; MIC (Escherichia coli [16]): 4 µg/mL (≈ 5.67 µM)
